Assay results: ChEMBL document CHEMBL1139878, “Rapid evolution of 6-phenylpurine inhibitors of protein kinase B through structure-based design” (J Med Chem, 2007)
Calls of active or inactive are those of the source. No cut-off for these calls is given here.

Experiments:
[1] = biological target: RAC-beta serine/threonine-protein kinase (Homo sapiens, UniProt P31751); test: Inhibition of PKBbeta by radiometric filter binding assay
[2] = biological target: cAMP-dependent protein kinase (PKA) (Homo sapiens, UniProt P22694+P17612+P22612); test: Inhibition of PKA by radiometric filter binding assay; type: protein assay
PC-3M = test: Inhibition of PC3M cells by SRB assay after 96 hrs; type: functional; details: Homo sapiens
HCT-116 = test: Inhibition of HCT116 cells by SRB assay after 96 hrs; type: functional; details: Homo sapiens, HCT-116, 96 h
U-87 MG [3] = test: Inhibition of U87MG cells by SRB assay after 96 hrs; type: functional, U-87MG ATCC; details: Homo sapiens
[4] = biological target: T1, Serine/threonine-protein kinase AKT (Homo sapiens, UniProt P31751+Q9Y243+P31749); test: Inhibition of GSK3-beta phosphorylation in PC3M cells after 1 hr by ELISA; type: functional, cell-based
[5] = biological target: T1, Serine/threonine-protein kinase AKT; test: Inhibition of GSK3-beta phosphorylation in U87MG cells by ELISA; type: functional, cell-based; details: u-87mg atcc
U-87 MG [6] = test: Decrease in pGSK3-beta protein levels in U87MG cells after 1 hr by Western blotting; type: functional, cell-based; details: Homo sapiens; U-87MG ATCC
Outline: (§1)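 U87MG glioblastoma cells were treated for 1 h across a titration of inhibitor concentrations. Phosphorylation states of PI3K-PKB-mTOR pathway components were then read out by Western blot with phospho-specific antibodies.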

U-87 MG [7] = test: Decrease in pS6 protein levels in U87MG cells after 1 hr by Western blotting; type: functional, cell-based; details: Homo sapiens; U-87MG ATCC; outline: as §1
U-87 MG [8] = test: Decrease in pFKHR protein levels in U87MG cells after 1 hr by Western blotting; type: functional, cell-based; details: Homo sapiens; U-87MG ATCC; outline: as §1
U-87 MG [9] = test: Increase in pSer473-PKB protein levels in U87MG cells after 1 hr by Western blotting; type: functional, cell-based; details: Homo sapiens; U-87MG ATCC; outline: as §1
Cytochrome P450 1A2 = biological target: T2, Cytochrome P450 1A2 (Homo sapiens, UniProt P05177); test: Inhibition of CYP1A2; type: ADME
T2 sequence (P05177 whole entry): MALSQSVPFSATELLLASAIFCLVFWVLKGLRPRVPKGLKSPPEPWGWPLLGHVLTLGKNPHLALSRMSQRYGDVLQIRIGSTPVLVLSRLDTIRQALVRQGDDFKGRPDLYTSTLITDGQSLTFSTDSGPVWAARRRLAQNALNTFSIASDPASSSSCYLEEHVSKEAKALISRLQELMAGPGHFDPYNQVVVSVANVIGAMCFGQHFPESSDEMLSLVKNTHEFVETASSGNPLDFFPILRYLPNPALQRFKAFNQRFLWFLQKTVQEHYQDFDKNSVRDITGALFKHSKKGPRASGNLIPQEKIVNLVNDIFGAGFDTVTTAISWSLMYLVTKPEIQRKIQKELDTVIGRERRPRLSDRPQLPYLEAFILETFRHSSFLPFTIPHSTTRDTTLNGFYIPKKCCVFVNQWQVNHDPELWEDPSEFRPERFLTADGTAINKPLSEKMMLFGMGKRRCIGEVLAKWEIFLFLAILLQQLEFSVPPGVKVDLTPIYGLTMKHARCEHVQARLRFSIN

Cytochrome P450 2C9 = Cytochrome P450 2C9 (Homo sapiens, UniProt P11712); test: Inhibition of CYP2C9; type: ADME
Cytochrome P450 2D6 = Cytochrome P450 2D6 (Homo sapiens, UniProt P10635); test: Inhibition of CYP2D6; type: ADME
Cytochrome P450 3A4 = Cytochrome P450 3A4 (Homo sapiens, UniProt P08684); test: Inhibition of CYP3A4; type: ADME
Cytochrome P450 2C19 = Cytochrome P450 2C19 (Homo sapiens, UniProt P33261); test: Inhibition of CYP2C19; type: ADME
Chain of Cytochrome P450 2C19 (P33261 whole entry): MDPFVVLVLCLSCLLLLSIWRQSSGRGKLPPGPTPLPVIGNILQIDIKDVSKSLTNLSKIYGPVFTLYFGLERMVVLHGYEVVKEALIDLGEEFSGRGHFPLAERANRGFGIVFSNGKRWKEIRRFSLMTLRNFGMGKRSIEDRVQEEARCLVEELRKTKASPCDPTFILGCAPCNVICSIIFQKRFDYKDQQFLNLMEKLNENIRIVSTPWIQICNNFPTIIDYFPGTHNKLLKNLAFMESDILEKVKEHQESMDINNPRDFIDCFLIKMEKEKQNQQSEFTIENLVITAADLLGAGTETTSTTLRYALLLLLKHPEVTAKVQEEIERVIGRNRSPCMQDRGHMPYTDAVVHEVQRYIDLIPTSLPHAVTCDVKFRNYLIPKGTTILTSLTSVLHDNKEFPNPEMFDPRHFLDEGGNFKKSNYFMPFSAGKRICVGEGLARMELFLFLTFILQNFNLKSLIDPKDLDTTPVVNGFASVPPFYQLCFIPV

Chain of RAC-beta serine/threonine-protein kinase (P31751 whole entry): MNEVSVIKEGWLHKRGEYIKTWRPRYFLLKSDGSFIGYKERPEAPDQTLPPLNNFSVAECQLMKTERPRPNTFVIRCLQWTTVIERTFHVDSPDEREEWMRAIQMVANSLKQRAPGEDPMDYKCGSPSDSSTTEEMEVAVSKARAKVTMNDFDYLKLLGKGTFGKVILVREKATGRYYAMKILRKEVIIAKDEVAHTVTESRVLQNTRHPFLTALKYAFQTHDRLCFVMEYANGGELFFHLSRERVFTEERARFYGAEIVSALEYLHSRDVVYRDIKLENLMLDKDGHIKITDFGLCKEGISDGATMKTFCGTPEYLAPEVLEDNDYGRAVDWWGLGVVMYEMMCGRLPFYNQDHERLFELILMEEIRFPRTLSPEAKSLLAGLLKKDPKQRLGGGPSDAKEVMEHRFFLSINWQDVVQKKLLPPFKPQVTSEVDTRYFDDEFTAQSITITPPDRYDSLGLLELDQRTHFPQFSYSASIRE
Chain of Cytochrome P450 3A4 (P08684 whole entry): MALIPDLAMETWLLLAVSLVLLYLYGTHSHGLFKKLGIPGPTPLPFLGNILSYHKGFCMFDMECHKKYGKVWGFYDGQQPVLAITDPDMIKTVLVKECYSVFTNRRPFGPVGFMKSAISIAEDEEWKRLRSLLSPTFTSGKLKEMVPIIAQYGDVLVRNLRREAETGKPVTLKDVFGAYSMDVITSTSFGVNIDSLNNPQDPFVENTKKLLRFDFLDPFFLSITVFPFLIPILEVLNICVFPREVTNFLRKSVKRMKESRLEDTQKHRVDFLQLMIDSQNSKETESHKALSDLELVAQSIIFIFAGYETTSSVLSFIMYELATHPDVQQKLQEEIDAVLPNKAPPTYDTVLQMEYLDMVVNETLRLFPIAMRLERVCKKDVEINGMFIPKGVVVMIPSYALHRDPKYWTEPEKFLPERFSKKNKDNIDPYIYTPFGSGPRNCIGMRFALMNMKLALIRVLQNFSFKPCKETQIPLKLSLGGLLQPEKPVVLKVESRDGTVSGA
Chain of Cytochrome P450 2C9 (P11712 whole entry): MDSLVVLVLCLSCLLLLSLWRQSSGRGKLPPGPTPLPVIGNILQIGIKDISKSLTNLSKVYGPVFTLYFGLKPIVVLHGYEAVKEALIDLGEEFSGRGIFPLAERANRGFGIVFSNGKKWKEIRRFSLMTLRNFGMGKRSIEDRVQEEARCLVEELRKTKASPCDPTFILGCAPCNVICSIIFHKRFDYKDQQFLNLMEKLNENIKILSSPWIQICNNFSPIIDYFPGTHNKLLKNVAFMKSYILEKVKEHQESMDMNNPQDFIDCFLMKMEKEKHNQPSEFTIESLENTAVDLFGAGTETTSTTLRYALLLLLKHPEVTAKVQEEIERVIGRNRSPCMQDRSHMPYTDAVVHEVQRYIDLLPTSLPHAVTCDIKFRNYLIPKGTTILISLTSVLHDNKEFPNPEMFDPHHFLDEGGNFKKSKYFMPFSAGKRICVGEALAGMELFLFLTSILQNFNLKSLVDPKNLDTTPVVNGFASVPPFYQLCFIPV
Chain of Cytochrome P450 2D6 (P10635 whole entry): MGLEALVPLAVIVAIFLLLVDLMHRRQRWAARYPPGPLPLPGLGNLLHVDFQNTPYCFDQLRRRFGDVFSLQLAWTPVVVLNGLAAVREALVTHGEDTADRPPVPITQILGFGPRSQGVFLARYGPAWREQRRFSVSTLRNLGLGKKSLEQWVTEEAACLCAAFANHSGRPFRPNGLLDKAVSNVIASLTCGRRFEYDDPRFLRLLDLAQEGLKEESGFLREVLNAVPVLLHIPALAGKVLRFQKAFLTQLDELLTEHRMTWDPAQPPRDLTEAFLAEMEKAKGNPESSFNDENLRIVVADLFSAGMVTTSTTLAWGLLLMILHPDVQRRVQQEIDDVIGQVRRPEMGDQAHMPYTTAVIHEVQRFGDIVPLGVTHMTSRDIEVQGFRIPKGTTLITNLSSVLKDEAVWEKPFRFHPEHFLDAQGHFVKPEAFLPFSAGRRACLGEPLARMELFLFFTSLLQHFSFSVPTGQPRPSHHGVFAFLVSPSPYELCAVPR

Row | Structure (SMILES) | IC50 [1] | IC50 [2] | GI50 (PC-3M) | also measured
1 | CNC(c1ccc(Cl)cc1)c1ccc(-c2ncnc3[nH]cnc23)cc1 (centres undefined) | 10 nM | 0.015 µM | 16 µM | –
2 | CNCc1ccc(-c2ncnc3[nH]cnc23)cc1 | 6900 nM | 5.2 µM | > 50 µM | –
3 | NCCc1cccc(-c2ncnc3[nH]cnc23)c1 | 3200 nM | – | > 50 µM | –
4 | NC(Cc1ccccc1)c1ccc(-c2ncnc3[nH]cnc23)cc1 (centres undefined) | 430 nM | 0.61 µM | 32 µM | –
5 | NC(c1ccccc1)c1ccc(-c2ncnc3[nH]cnc23)cc1 (centres undefined) | 400 nM | – | 32 µM | –
6 | Clc1ccc(C2(c3ccc(-c4ncnc5[nH]cnc45)cc3)CCNCC2)cc1 | – | 0.033 µM | 4.5 µM | GI50 (HCT-116): 5.7 µM; GI50 (U-87 MG [3]): 8.7 µM; IC50 [4]: 6 µM; IC50 [5]: 1.9 µM; Activity (U-87 MG [6]): Active; Activity (U-87 MG [7]): Active; Activity (U-87 MG [8]): Active; Activity (U-87 MG [9]): Active; IC50 (Cytochrome P450 1A2): > 10 µM; IC50 (Cytochrome P450 2C9): > 10 µM; IC50 (Cytochrome P450 2D6): > 10 µM; IC50 (Cytochrome P450 3A4): 10 µM; IC50 (Cytochrome P450 2C19): 1600 nM
7 | NC(c1ccc(Cl)cc1)c1ccc(-c2ncnc3[nH]cnc23)cc1 (centres undefined) | 9 nM | – | 28 µM | –
8 | CNCc1cccc(-c2ncnc3[nH]cnc23)c1 | 1600 nM | 5.5 µM | > 50 µM | –
9 | NCCc1ccc(-c2ncnc3[nH]cnc23)cc1 | 9500 nM | – | – | –
